Screens: PubChem, The Scripps Research Institute Molecular Screening Center
Compounds with a hit are over-represented: about 3.9% of the library has one in this group of screens.
M1 ag = agonists of human M1 muscarinic receptor; P11229; CHO-K1 hM1, Fluo-8 calcium fluorescence, agonist mode; 0% DMSO, 100% acetylcholine EC100; activation, % at 3 µM; actives 0.33% (n = 360,000); AID 588814;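 active = activation above the run's mean compound activation plus 3 SD, cut at about 16% in these data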;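 also: peak over basal fluorescence ratio within a 140 s kinetic read after compound addition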
Target sequence (P11229 whole entry, looked up): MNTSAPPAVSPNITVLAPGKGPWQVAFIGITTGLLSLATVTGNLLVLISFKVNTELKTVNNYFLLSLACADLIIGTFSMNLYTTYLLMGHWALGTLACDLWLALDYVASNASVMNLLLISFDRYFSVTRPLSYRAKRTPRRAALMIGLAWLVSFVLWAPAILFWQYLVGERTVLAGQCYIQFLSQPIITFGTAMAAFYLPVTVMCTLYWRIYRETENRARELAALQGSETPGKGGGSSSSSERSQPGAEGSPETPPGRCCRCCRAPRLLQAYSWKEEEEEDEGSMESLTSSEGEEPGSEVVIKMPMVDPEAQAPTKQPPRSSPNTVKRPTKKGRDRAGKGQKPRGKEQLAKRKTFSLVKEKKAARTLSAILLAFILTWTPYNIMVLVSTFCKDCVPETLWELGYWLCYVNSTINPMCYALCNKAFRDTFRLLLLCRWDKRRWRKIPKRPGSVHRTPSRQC
m5-HT2A agonist = agonists of mouse serotonin 5-HT2A receptor (HTR2A). CHO-K1 mHTR2A beta-arrestin complementation, luminescence; percent of 30 µM serotonin response. actives 0.66% (n = 360,000). activation, % at 7.6 µM. AID 624169;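 active = activation above a run cutoff, the mean activation of all tested compounds plus 3 SD, cut at about 14% in these data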;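 also: 0% = plate median of compound wells and 100% = 30 µM serotonin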
M1 antag = human CHRM1 antagonism; CHO-K1 hM1, Fluo-8 calcium fluorescence, ACh EC80 antagonist; AID 588852; actives 1.3% (n = 360,000); inhibition, % at 3 µM;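 active = percent inhibition above its own plate's cutoff, namely the mean of that plate's compound wells plus 3 SD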;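 also: peak over basal fluorescence ratio during 140 s after agonist addition; 0% = ACh EC80 plus DMSO and 100% = DMSO alone without agonist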
TAAR1 antagonist = antagonists of human TAAR1; inhibition, % at 3 µM; actives 1.5% (n = 360,000); CHO RD-HGA16 TAAR1, Fluo-8 calcium fluorescence, antagonist; AID 624466; Q96RJ0;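 active = inhibition above a per-plate cutoff, the mean inhibition of test compounds on that plate plus 3 SD, cut at about 49% in these data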;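 also: 0% = DMSO plus EC80 beta-PEA response and 100% = DMSO alone without agonist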
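Test system – hTAAR1-expressing CHO RD-HGA16 cells, Gα16-coupled · Reagent – β-PEA at EC80 concentration, post-compound challenge · Compound dosing – 3 µM, single point · Timing – 140 s kinetic read after compound, 140 s after agonist · Detection – Fluo-8 intracellular calcium dye fluorescence, real-time kinetic reads · Control set – DMSO and EC80 PEA controls · Repeats – n of 1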
M1 PAM = potentiates human M1 receptor response to acetylcholine | P11229 | CHO-K1 hM1, Fluo-8 calcium fluorescence, ACh EC20; 0% = ACh EC20, 100% = maximal ACh | activation, % at 3 µM | actives 0.088% (n = 360,000); in the data active = activation above about 19%, passing the limit was not always enough
TAAR1 ag = human TAAR1 agonism. actives 0.99% (n = 360,000). Q96RJ0. CHO RD-HGA16 TAAR1, Fluo-8 calcium fluorescence; vehicle wells 0%, saturating PEA agonist 100%. activation, % at 3 µM;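 active = activation above the mean activation of all test compounds in the run plus 3 SD, cut at about 38% in these data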
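Repeats: no replicates (n 1) | Material: CHO-derived RD-HGA16 cells with stable Gα16 and human TAAR1 | Technique: Kinetic Fluo-8 calcium fluorescence | Schedule: 17-24 h seeding, 75 min 37 °C dye, 30 min RT | Evaluation: % activation from peak over basal fluorescence ratio, DMSO-to-PEA scaled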
The depositor's hits bear a star; x = no result shown.

SMILES	M1 ag	m5-HT2A agonist	M1 antag	TAAR1 antagonist	M1 PAM	TAAR1 ag
CCn1nc(C)c(CN2CCCC(CO)(Cc3cccc(Cl)c3)C2)c1C (stereo unspecified)	-6	0	54*	-14	-23	2
O=C(COC(=O)c1cccc2c1C(=O)c1ccccc1C2=O)NC1CCCCC1	-7	4	17	49*	-19	7
Cc1ccc(S(=O)(=O)n2c(C)nc3cc(C)ccc32)cc1	-1	5	-2	-18	1	0
COc1ccc(N2CCN(C(=O)c3cn(CC4CCCCC4)nn3)CC2)cc1	-1	4	-4	-21	3	0
CC1CCN(C2=C(NS(=O)(=O)c3ccc(Cl)cc3)C(=O)c3ccccc3C2=O)CC1	-9	3	-3	-10	4	1
Cn1nc(C(=O)Nc2ccc3c(c2)OCO3)c2ccccc2c1=O	2	13	-28	-4	27*	-1
CCS(=O)(=O)N1CCC(C(=O)Oc2ccc(Cl)cc2)CC1	-1	-4	-20	3	9	2
Cc1cccc(NC(=O)c2cc(S(=O)(=O)N(C)c3ccc(F)cc3)ccc2Cl)n1	-3	-8	-1	35	-3	1
O=C(/C=C/c1ccc(F)cc1)N1CCc2ccccc2C1	-5	-2	7	-9	-3	4
CC(C)(C)S(=O)N1Cc2cc(C(=O)N[C@@H]3CCN(Cc4ccccc4)C3)nc(-c3cccc(-c4cc5ccccc5o4)c3)c2[C@@H]1CCO (stereo partly specified)	-2	-6	10	59*	-11	13
COc1ccc(C(=O)OC(C)C(=O)NC(C)CCc2ccccc2)cc1OC (stereo unspecified)	-5	0	-3	6	1	2
Oc1ccc(/C=N/Nc2nccnc2Cl)c(O)c1	-2	-6	-22	7	17	6
O=C(c1coc2ccc(O)c(CN3CCOCC3)c12)C1CC1	-3	4	-8	-17	0	10
CCN(C(=O)CSc1cc(C)c2cccc(C)c2n1)C1CCS(=O)(=O)C1 (stereo unspecified)	1	6	-5	6	5	6
Cc1ccccc1COc1cccn2c(N(C)C(=O)CCC3CCCC3)c(C)nc12	-5	-7	39*	29	-30	3
Cc1cccc(OCCCC(=O)Nc2ccc(N3CCCCC3)cc2)c1	-1	-5	-2	64*	-1	73*
COc1ccccc1CN1C2CCCC1CC(NC(=O)/C=C/c1ccccc1)C2 (stereo unspecified)	-13	-4	62*	16	-32	3
Cc1ccc(-c2noc(CNS(=O)(=O)c3ccccc3)n2)cc1	-4	-9	6	0	-3	-2
Cc1cc(C)cc(NC(=O)c2cccc(N3C(=O)C4C5C=CC(C5)C4C3=O)c2)c1 (stereo unspecified)	-1	-8	-1	-23	0	0
COc1cc(/C=N/NC(=O)c2ccc(NC(=O)C3CC3)cc2)ccc1OC(C)=O	0	2	-1	-3	8	1
COCc1cc(CN2CCCC(C(=O)c3cccc(C(F)(F)F)c3)C2)ccc1OC (stereo unspecified)	-12	0	43*	0	-31	4
CCOc1ccc(CN(C(=O)c2cc(=O)c3cc(C)cc(C)c3o2)C2CCS(=O)(=O)C2)cc1 (stereo unspecified)	2	6	-5	-5	15	5
Cc1cccc(C(=O)Nc2oc(-c3ccccc3)cc2C#N)c1	-4	-4	-20	49*	-4	5
CCOC(=O)N1CCC(Nc2ncnc3c2cnn3-c2ccc(C)cc2C)CC1	0	15*	16	-20	-8	-2
Cn1cc([N+](=O)[O-])c(C(=O)Nc2nc(-c3ccc(Cl)cc3)cs2)n1	0	-1	6	67*	-4	40*
SMILES	M1 ag	m5-HT2A agonist	M1 antag	TAAR1 antagonist	M1 PAM	TAAR1 ag
COc1ccc(/C(C)=N/NC(=O)c2ccc(NS(=O)(=O)c3cccs3)cc2)cc1	-2	-5	1	-2	4	-2
CN(C)CC/C=C1\c2ccccc2Sc2cc(F)c(Cl)cc21	-3	-6	100*	-5	-24	20
CCN(CC)CCNC(=O)c1ccc(NC(=O)c2cn(-c3ccc(F)cc3)nc2-c2cccc(OC)c2)cc1	-11	-13	99*	12	-31	7
CCCNC(=O)NC1CCCCCCC1	-4	1	-5	-2	11	2
COc1cc(-c2coc3c(C(=O)NCc4ccc(N(C)C)cc4)cccc23)ccc1O	2	5	-6	20	5	0
CCOC(=O)N1CCN(CC(O)COc2ccc3c(c2)CCC3)CC1 (stereo unspecified)	-5	5	5	-16	0	0
CCc1ccc2c(CC(=O)NNC(=O)c3ccncc3)coc2c1	-4	4	0	-11	2	0
CCOC1=C2[C@H](c3ccccc3F)N(S(=O)(=O)c3ccc(C)cc3)C[C@H]2n2c(=O)n(-c3ccccc3)c(=O)n2C1	-4	3	-6	-25	7	3
COc1ccc(OC)c(NC(=O)c2nc(S(=O)(=O)Cc3ccccc3)ncc2Cl)c1	-5	-10	5	52*	4	1
Cc1nn(-c2ccccc2)c(Cl)c1CN(C(=O)CCl)c1cccc2ccccc12	-8	-3	4	50*	-11	11
CCN1CCN(c2ccc(NC(=O)c3cccc(S(=O)(=O)N4CCCC4)c3)cc2)CC1	-7	9	74*	4	-28	2
C=CCn1c2ccccc2c2nnc(SCN3C(=O)c4ccccc4C3=O)nc21	0	-3	46*	51*	-22	16
CCn1c(CNc2ccccc2Cl)nnc1SCCN1CCCCC1	-4	-7	51*	8	-21	2
CC(=O)Nc1ccc(NC(=O)CSc2nnc(-c3ccc4c(c3)OCO4)o2)cc1	1	-5	-6	-4	3	1
CC(C)c1ccccc1-n1c(SCc2cc(=O)oc3ccc4ccccc4c23)nnc1-c1cccnc1	-9	1	17	42	-6	10
O=c1c2ccccc2ncn1CCCOc1ccccc1[N+](=O)[O-]	-1	-6	0	3	1	14
